Experimental findings from ChEMBL document CHEMBL1133606, “2-Carbomethoxy-3-aryl-8-bicyclo[3.2.1]octanes: potent non-nitrogen inhibitors of monoamine transporters” (J Med Chem, 2000) are described below.

The target of experiment [1] is Monoamine transporters; serotonin & dopamine (UniProt P31645+Q01959). The experiment is described as follows: Selectivity, ratio of binding to serotonin transporter (SERT) and dopamine transporter (DAT). The format is protein assay. The settings on record: Cercopithecidae. Summed up: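 Ratio computed as IC50 at SERT ([3H]citalopram binding) divided by IC50 at DAT ([3H]WIN 35,428 binding), both measured in caudate-putamen membranes.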
Chain of Monoamine transporters; serotonin & dopamine (P31645 whole entry, looked up): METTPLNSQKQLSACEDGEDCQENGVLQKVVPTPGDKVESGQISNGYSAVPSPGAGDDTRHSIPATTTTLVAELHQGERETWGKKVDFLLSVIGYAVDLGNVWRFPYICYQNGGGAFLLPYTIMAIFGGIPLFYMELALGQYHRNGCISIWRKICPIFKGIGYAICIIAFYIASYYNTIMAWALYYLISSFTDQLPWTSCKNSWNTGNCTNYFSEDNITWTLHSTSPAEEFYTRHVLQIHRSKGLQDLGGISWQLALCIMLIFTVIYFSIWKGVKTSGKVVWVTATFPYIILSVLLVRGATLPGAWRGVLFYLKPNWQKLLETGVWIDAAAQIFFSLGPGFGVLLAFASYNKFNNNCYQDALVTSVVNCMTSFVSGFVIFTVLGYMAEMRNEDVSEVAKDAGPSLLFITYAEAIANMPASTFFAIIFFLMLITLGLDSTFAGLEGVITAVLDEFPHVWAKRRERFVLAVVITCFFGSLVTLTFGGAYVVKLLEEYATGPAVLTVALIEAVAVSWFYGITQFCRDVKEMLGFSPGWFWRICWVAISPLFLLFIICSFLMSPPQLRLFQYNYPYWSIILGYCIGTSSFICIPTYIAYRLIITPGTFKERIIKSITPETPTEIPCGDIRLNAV
Chain of Monoamine transporters; serotonin & dopamine (Q01959 whole entry, looked up): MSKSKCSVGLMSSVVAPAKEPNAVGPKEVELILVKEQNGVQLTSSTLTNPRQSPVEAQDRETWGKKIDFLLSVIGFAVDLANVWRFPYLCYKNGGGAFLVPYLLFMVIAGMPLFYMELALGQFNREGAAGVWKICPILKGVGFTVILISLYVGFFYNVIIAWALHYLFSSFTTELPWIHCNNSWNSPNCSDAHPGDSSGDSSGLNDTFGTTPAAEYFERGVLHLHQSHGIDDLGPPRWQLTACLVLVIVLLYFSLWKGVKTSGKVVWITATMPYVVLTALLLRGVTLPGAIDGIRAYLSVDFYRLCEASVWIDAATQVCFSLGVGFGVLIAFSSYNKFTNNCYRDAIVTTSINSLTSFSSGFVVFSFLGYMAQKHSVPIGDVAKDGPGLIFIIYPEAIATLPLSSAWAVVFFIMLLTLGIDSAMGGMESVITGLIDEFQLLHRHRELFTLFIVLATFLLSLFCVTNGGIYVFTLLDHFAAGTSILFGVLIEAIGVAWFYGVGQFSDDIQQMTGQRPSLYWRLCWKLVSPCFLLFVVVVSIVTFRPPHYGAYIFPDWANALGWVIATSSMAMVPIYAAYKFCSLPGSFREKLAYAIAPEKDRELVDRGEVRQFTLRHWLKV

The target of experiment [2] is Sodium-dependent serotonin transporter (Homo sapiens, UniProt P31645). The experiment is described as follows: Inhibition of [3H]citalopram binding to the serotonin transporter in cynomolgus (macaca fascicularis) monkey caudate putamen. Format: tissue-based, Cercopithecidae. The settings on record: target entry is the homologue from another species. Summed up: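 Caudate-putamen membranes at 4 mg original wet tissue/mL final, competition vs 1 nM [3H]citalopram in 50 mM Tris·HCl pH 7.4 with 100 mM NaCl, 7–14 drug concentrations, 2 h at 0–4 °C. Filtration on 0.1% polyethyleneimine-presoaked filters, scintillation counting with cpm converted to dpm. Nonspecific binding with 1 μM fluoxetine. IC50 by EBDA, mean of triplicate experiments.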
Chain of Sodium-dependent serotonin transporter (P31645 whole entry): as the sequence (P31645 whole entry, looked up) above

The term IC50 denotes the concentration at which inhibition is half-maximal.

On to `COC(=O)c1ccccc1-c1ccc(Cl)cc1`, for which the Selectivity in experiment [1] stood at 68. The half-maximal inhibitory concentration (IC50) in experiment [2] (read-out: IC50) amounted to 46000 nM. For `COC(=O)[C@H]1C2CCC(C2)C[C@@H]1c1ccc(Cl)c(Cl)c1` (stereo in doubt; 7a) [listing 1 of 2 here], the IC50 in experiment [2] was found to be 33 nM. `COC(=O)C1=C(c2ccc(Cl)c(Cl)c2)CC2CCC1N2C` (stereo unspecified): the Selectivity in experiment [1] is 723. Turning to `COC(=O)C1C(c2ccc(Cl)c(Cl)c2)CC2CCC1N2C` (stereo in doubt; 13a) [listing 1 of 2 here], the IC50 in experiment [2] was determined as 358 nM.

On to `COC(=O)[C@H]1C2CCC(C2)C[C@@H]1c1ccc2ccccc2c1` (stereo in doubt; 9b) [listing 1 of 2 here], for which, in experiment [1], the Selectivity was 4. Regarding `COC(=O)c1ccccc1C(=O)OC` [DIMETHYL PHTHALATE], the half-maximal inhibitory concentration (IC50) in experiment [2] (read-out: IC50) is more than 100000 nM. For `COC(=O)[C@H]1C2CCC(C2)C[C@@H]1c1ccc2ccccc2c1` (stereo in doubt; 8b) [listing 1 of 2 here], the Selectivity in experiment [1] amounted to 67. Regarding `COC(=O)[C@@H]1C2CCC(C2)C[C@@H]1c1ccc(Cl)c(Cl)c1` (stereo partly specified), the Selectivity in experiment [1] stood at 46. The compound also came in with an IC50 in experiment [2] of 650 nM. Consider `COC(=O)C1=C(c2ccccc2)CC2CCC1N2C` (stereo unspecified), for which the IC50 result in experiment [2] is on record as “Not Active”.

For the compound `COC(=O)[C@H]1C2CCC(C2)C[C@@H]1c1ccc(Cl)c(Cl)c1` (stereo in doubt; 9a) [listing 1 of 2 here], in experiment [2], the IC50 was found to be 180 nM. On to `COC(=O)C1C(c2ccc3ccccc3c2)CC2CCC1N2C` (stereo unspecified), for which, in experiment [1], the Selectivity was found to be 4. The same compound yielded an IC50 in experiment [2] of 2.19 nM. As to `COC(=O)[C@H]1C2CCC(C2)C[C@@H]1c1ccc(Cl)c(Cl)c1` (stereo in doubt; 7a) [listing 2 of 2 here], the Selectivity in experiment [1] was 3. As for `COC(=O)C1=C(c2ccc3ccccc3c2)CC2CCC1N2C` (stereo unspecified), the Selectivity in experiment [1] is 38. Moreover, the 50% inhibitory concentration (IC50) in experiment [2] (read-out: IC50) stood at 109 nM. As to `COC(=O)c1ccccc1-c1ccccc1`, in experiment [2] (read-out: IC50), the 50% inhibitory concentration (IC50) was more than 70000 nM. As to `COC(=O)C1=C(c2ccccc2)CC2CCC1C2` (stereo unspecified), in experiment [2] (read-out: IC50), the half-maximal inhibitory concentration (IC50) was more than 10000 nM. Regarding `COC(=O)C1=C(c2ccc(F)cc2)CC2CCC1N2C` (stereo unspecified), the Selectivity in experiment [1] is 20. The half-maximal inhibitory concentration (IC50) in experiment [2] (read-out: IC50) came out at 7990 nM. For the compound `COC(=O)C1=C(c2ccc(Cl)c(Cl)c2)CC2CCC1C2` (stereo unspecified), in experiment [1], the Selectivity came out at 726. As for `COC(=O)[C@H]1C2CCC(C2)C[C@@H]1c1ccc2ccccc2c1` (stereo in doubt; 8b) [listing 2 of 2 here], in experiment [2], the IC50 amounted to 807 nM. The same measure, in the same setting: in the case of `COC(=O)[C@H]1[C@@H](c2ccc(F)cc2)C[C@H]2CC[C@H]1N2C` (stereo in doubt; 13c) it was 12200 nM.

As for `COC(=O)[C@@H]1C2CCC(C2)CC1c1ccc2ccccc2c1` (stereo partly specified), in experiment [1], the Selectivity turned out to be 4. The compound further gave an IC50 in experiment [2] of 106 nM. Consider `COC(=O)[C@H]1C2CCC(C2)C[C@@H]1c1ccc(Cl)c(Cl)c1` (stereo in doubt; 9a) [listing 2 of 2 here], for which the Selectivity in experiment [1] was 14. Consider `COC(=O)C1=C(c2ccc3ccccc3c2)CC2CCC1C2` (stereo unspecified), for which, in experiment [1], the Selectivity worked out at 119. In experiment [2], this compound returned a concentration for half-maximal inhibition (IC50) of 1310 nM. The compound `COC(=O)C1C(c2ccc(Cl)c(Cl)c2)CC2CCC1N2C` (stereo in doubt; 12a) [listing 1 of 2 here] returned a concentration for half-maximal inhibition (IC50) in experiment [2] of 2 nM. With `COC(=O)C1=C(c2ccc(F)cc2)CC2CCC1C2` (stereo unspecified), in experiment [1], the Selectivity came to 91. The same compound had an IC50 in experiment [2] of 35400 nM. Compound `COC(=O)[C@H]1C2CCC(C2)C[C@@H]1c1ccc2ccccc2c1` (stereo in doubt; 9b) [listing 2 of 2 here] came in with an IC50 in experiment [2] of 64 nM.

Consider `COC(=O)[C@@H]1C2CCC(C2)C[C@@H]1c1ccc2ccccc2c1` (stereo partly specified), for which, in experiment [1], the Selectivity is 2. Moreover, the IC50 in experiment [2] was found to be 60 nM.

With `COC(=O)c1ccccc1-c1ccc(F)cc1`, in experiment [1], the Selectivity worked out at 2. In addition, the IC50 in experiment [2] (read-out: IC50) came to 33000 nM. In the case of `COC(=O)C1C(c2ccc(Cl)c(Cl)c2)CC2CCC1N2C` (stereo in doubt; 12a) [listing 2 of 2 here], the Selectivity in experiment [1] amounted to 2. With `COC(=O)C1C2CCC(C2)CC1c1ccccc1` (stereo unspecified), the Selectivity in experiment [1] turned out to be 25. Also, in experiment [2] (read-out: IC50), the IC50 was more than 20000 nM. Take `COC(=O)C1C(c2ccc(Cl)c(Cl)c2)CC2CCC1N2C` (stereo in doubt; 13a) [listing 2 of 2 here]: the Selectivity in experiment [1] stood at 179. On the same count and under the same terms, the figure for `COC(=O)C1C(c2ccc(Cl)c(Cl)c2)CC2CCC1N2C` (stereo in doubt; 14a) is 68. Consider `COC(=O)[C@H]1C(c2ccc3ccccc3c2)CC2CCC1N2C` (stereo partly specified), for which the Selectivity in experiment [1] was determined as 10. In experiment [2], the IC50 was determined as 5.95 nM.

With `COC(=O)c1ccccc1-c1ccc2ccccc2c1`, the Selectivity in experiment [1] is 69. In experiment [2], this compound registered an IC50 of 10000 nM.
